Calls of active or inactive are those of the source. The calls are words filed in the database; no cut-off is given here.
Assays:
Bone marrow cell [1] = test: Osteoclastogenesis activity in BALB/c mouse bone marrow cells assessed as inhibition of MCSF-induced RANK gene expression at 1 uM after 7 days by RT-PCR analysis; format: functional, cell-based
In short: (§1)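 Bone marrow from long bones of 4–6-week-old Balb/c mice, plated overnight in α-MEM with 10% FBS and M-CSF. Nonadherent cells then cultured with RANKL 50 ng/ml and M-CSF 10 ng/ml plus test agent 1 µM, medium changed every 2 d for 7 d. TRAP and RANK mRNA measured by qPCR after Trizol RNA extraction, expressed as fold change over vehicle.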

Bone marrow cell [2] = test: Osteoclastogenesis activity in BALB/c mouse bone marrow cells assessed as inhibition of RANK-induced RANK gene expression at 1 uM after 7 days by RT-PCR analysis; format: functional, cell-based; in short: as §1
Bone marrow cell [3] = test: Osteoclastogenesis activity in BALB/c mouse bone marrow cells assessed as inhibition of MCSF-induced TRAP gene expression at 1 uM after 7 days by RT-PCR analysis; format: functional, cell-based; in short: as §1
MCF7 = test: Antiproliferative activity against human MCF7 cells expressing estrogen receptor after 48 hrs by MTT assay; format: functional, cell-based; conditions: MCF7, 48 h
In short: (§2)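 Cells seeded at 1×10^4/well in DMEM with 10% FBS for 24 h at 37 °C, then exposed to compounds for 48 h. MTT (5 mg/mL) added for 4 h. Formazan dissolved in DMSO and absorbance read at 540 nm. Routine culture used DMEM with 10% FBS, 5% CO2, reduced to 2% FBS for growth inhibition.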

Ishikawa = test: Antiproliferative activity against human Ishikawa cells expressing estrogen receptor after 48 hrs by MTT assay; format: functional, cell-based; in short: as §2
MDA-MB-231 = test: Antiproliferative activity against estrogen receptor-deficient human MDA-MB-231 cells […] after 48 hrs by MTT assay; format: functional, cell-based; conditions: MDA-MB-231, 48 h; in short: as §2
Rattus norvegicus [4] = species on record: Rattus norvegicus; test: Displacement of [3H]-estradiol from estrogen receptor in rat uteri after 18 hrs by scintillation counting relative to 17beta-estradiol
In short: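 Cytosol from uteri of immature 20–21-day-old rats, in TEA buffer pH 7.4 (10 mM Tris, 1.5 mM EDTA, 0.02% azide). Incubated in triplicate with fixed 3H-estradiol ± competitor (DMF ≤5% final) for 18 h at 4 °C. Free ligand removed with dextran-coated charcoal (15 min, 800g 10 min), then supernatant counted. RBA taken at 50% inhibition from the bound-versus-log concentration plot.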

Rattus norvegicus [5] = test: Estrogenic activity in Sprague-Dawley rat assessed as increase in uterine weight administered as po daily once for 3 days relative to control; format: functional; parameters: concentration or dose not given beside the values
In short: (§3)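 Immature female Sprague-Dawley rats given oral dosing once daily for 3 days on days 28–30 of age. Antiestrogenic arm co-dosed ethynylestradiol 0.02 mg/kg in 10% ethanol-water. Autopsy 24 h after last dose (day 31). Uterus excised, blotted and weighed, with vaginal opening and cornification also scored. Inhibition computed as (E − T)×100/E versus ethynylestradiol alone. Estrogenic gain expressed as percent increase over vehicle control.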

Rattus norvegicus [6] = test: Antiestrogenic activity in Sprague-Dawley rat assessed as inhibition of uterine weight gain administered as po daily once for 3 days relative to 17alpha-ethynylestradiol; format: functional; in short: as §3
Rattus norvegicus [7] = test: Antiimplantation activity in Sprague-Dawley albino rat at 20 mg/kg, po after 10 days; format: functional
In short: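 Sperm-positive adult Sprague-Dawley females (180–220 g) mated with proven-fertile males. Compounds given orally as a gum acacia suspension on days 1–5 post-coitum, 5–7 animals per group. Vehicle-only group served as control.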

Bone marrow cell [8] = test: Osteoclastogenesis activity in BALB/c mouse bone marrow cells assessed as inhibition of RANK-induced TRAP gene expression at 1 uM after 7 days by RT-PCR analysis; format: functional, cell-based; in short: as §1
Bone [9] = test: Antiosteoporotic activity in Sprague-Dawley rat [45Ca] pre-labeled bone assessed as inhibition of PTH-induced bone resorption after 96 hrs
Bone [10] = test: Antiosteoporotic activity in Sprague-Dawley rat [45Ca] pre-labeled bone assessed as inhibition of PTH-induced bone resorption after 96 hrs relative to control
HEK293 = test: Antiproliferative activity against human HEK293 cells after 48 hrs by MTT assay; format: cell-based; conditions: HEK293, 48 h; in short: as §2

| Compound | inhibition (Bone marrow cell [1]) | inhibition (Bone marrow cell [2]) | inhibition (Bone marrow cell [3]) | IC50 (MCF7) | IC50 (Ishikawa) | IC50 (MDA-MB-231) | RBA (Rattus norvegicus [4]) | Activity (Rattus norvegicus [5]) | inhibition (INH) (Rattus norvegicus [6]) | Activity (Rattus norvegicus [7]) | inhibition (Bone marrow cell [8]) | T/C (Bone [9]) | inhibition (INH) (Bone [10]) | IC50 (HEK293) |
| --- | --- | --- | --- | --- | --- | --- | --- | --- | --- | --- | --- | --- | --- | --- |
| O=C(CC(Sc1ccccc1)c1ccccc1)c1ccccc1 (stereo not given) | Active | Active | Active | 24 µM | 20 µM | 57 µM | 1.25% | 185% | 16% | inactive | Active | 0.562 | 43.8% | – |
| COc1ccc(C(CC(=O)c2ccccc2)Sc2ccccc2)cc1 (stereo not given) | Active | Active | Active | 21 µM | 26 µM | 34 µM | 2.67% | 192% | 18% | inactive | Active | 0.784 | 21.6% | – |
| COc1ccc(C(=O)CC(Sc2ccccc2)c2ccc(OC)cc2)cc1 (stereo not given) | Active | Active | Active | 17 µM | 16 µM | 31 µM | 2.21% | 187% | 16% | inactive | Active | 0.61 | 39% | 38.2 µM |
